Reference: ChEMBL document CHEMBL5113557, “Structural Basis for Inhibition of Mutant EGFR with Lazertinib (YH25448)” (ACS Med Chem Lett, 2022)
The source made the active and inactive calls. The rule behind the calls is not given here.

Key:
BaF3 [1] = test: Antiproliferative activity against mouse BAF3 cells harboring EGFR L858R mutant after 72 hrs by resazurin dye-based fluorescence assay; format: functional, cell-based; details: BaF3, 72 h
Summary of the method: (§1)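 Ba/F3 cells engineered to express each target were exposed to inhibitor for 72 h, after which proliferation was measured.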

BaF3 [2] = test: Antiproliferative activity against mouse BAF3 cells harboring HER2 wild type after 72 hrs by resazurin dye-based fluorescence assay; format: functional, cell-based; details: BaF3, 72 h; summary of the method: as §1
BaF3 [3] = test: Antiproliferative activity against mouse BAF3 cells harboring EGFR L858R/T790M mutant after 72 hrs by resazurin dye-based fluorescence assay; format: functional, cell-based; details: BaF3, 72 h; summary of the method: as §1
[4] = target: T1, Receptor tyrosine-protein kinase erbB-2 (Homo sapiens, UniProt P04626); test: Inhibition of HER2 in human BT474 cells assessed as reduction in autophosphorylation at Y1221/1222 residue at 5 to 100 nM after 6 hrs by Western blot analysis; format: cell-based; details: BT-474, dose 5-100 nM
Summary of the method: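 BT474 HER2-overexpressing breast cancer cells were treated with inhibitor at a range of doses for 6 h. Phospho-HER2 (pY1221/1222) was detected by Western blot. The blots shown are representative of three independent experiments.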

[5] = target: T2, Epidermal growth factor receptor (Homo sapiens, UniProt P00533); test: Inhibition of recombinant human N-terminal GST-tagged EGFR wild type (669 to 1210 residues) expressed in baculovirus infected Sf21 insect cells insect cells using AQT0734 as substrate measured up to 240 mins by fluorescence assay
[6] = target: T2, Epidermal growth factor receptor; details: Sf21, time <= 240.0 min
[7] = target: Epidermal growth factor receptor (Homo sapiens, UniProt P00533, L858R/T790M); test: Inhibition of recombinant human N-terminal GST-tagged EGFR (669 to 1210 residues) (unknown origin) L858R/T790M mutant expressed in baculovirus infected Sf21 insect cells using AQT0734 as substrate measured up to 240 mins by fluorescence assay
Homo sapiens [8] = species on record: Homo sapiens; test: Selectivity ratio of Ki for human N-terminal GST-tagged EGFR wild type (669 to 1210 residues) (unknown origin) to Ki for human N-terminal GST-tagged EGFR L858R/T790M mutant (669 to 1210 residues) (unknown origin)
Homo sapiens [9] = species on record: Homo sapiens; test: Selectivity ratio of Kinact for human N-terminal GST-tagged EGFR (669 to 1210 residues) (unknown origin) L858R/T790M mutant to Kinact for human N-terminal GST-tagged EGFR wild type (669 to 1210 residues) (unknown origin)
[10] = target: T1, Receptor tyrosine-protein kinase erbB-2; test: Inhibition of recombinant human N-terminal GST-tagged HER2 wild type (679 to 1255 residues) expressed in baculovirus infected Sf9 insect cells using AQT0794 measured up to 240 mins by fluorescence assay
Summary of the method: (§2)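 Time-dependent kinetic assay on the HER2 kinase domain with 1000 μM ATP and 15 μM Sox-based substrate sensor. Data come from a single experiment run in duplicate. kinact and Ki were obtained from a two-step fit, and errors are the standard error from the fit.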

Homo sapiens [11] = species on record: Homo sapiens; test: Selectivity ratio of Kinact/Ki for human N-terminal GST-tagged EGFR (669 to 1210 residues) (unknown origin) L858R/T790M mutant to Kinact/Ki for human N-terminal GST-tagged EGFR wild type (669 to 1210 residues) (unknown origin)
[12] = test system: Epidermal growth factor receptor (Homo sapiens), P00533 [L858R,T790M]; details: NCI-H1975, dose 5-50 nM, time 2.0 hrs
[13] = target: T1, Receptor tyrosine-protein kinase erbB-2; test: Inhibition of recombinant human N-terminal GST-tagged HER2 wild type (679 to 1255 residues) expressed in baculovirus infected Sf9 insect cells assessed as Kinact/Ki ratio using AQT0794 measured up to 240 mins by fluorescence assay; summary of the method: as §2
[14] = target: T1, Receptor tyrosine-protein kinase erbB-2; test: Inhibition of recombinant human N-terminal GST-tagged HER2 wild type (679 to 1255 residues) expressed in baculovirus infected Sf9 insect cells assessed as Kinact using AQT0794 as substrate measured up to 240 mins by fluorescence assay; summary of the method: as §2
[15] = test system: Epidermal growth factor receptor (Homo sapiens), P00533 [L858R,T790M]; details: Sf21, time <= 240.0 min

Epidermal growth factor receptor (Homo sapiens), P00533 [L858R,T790M], sequence (P00533 whole entry T790M/L858R, looked up, the tested form may be a part): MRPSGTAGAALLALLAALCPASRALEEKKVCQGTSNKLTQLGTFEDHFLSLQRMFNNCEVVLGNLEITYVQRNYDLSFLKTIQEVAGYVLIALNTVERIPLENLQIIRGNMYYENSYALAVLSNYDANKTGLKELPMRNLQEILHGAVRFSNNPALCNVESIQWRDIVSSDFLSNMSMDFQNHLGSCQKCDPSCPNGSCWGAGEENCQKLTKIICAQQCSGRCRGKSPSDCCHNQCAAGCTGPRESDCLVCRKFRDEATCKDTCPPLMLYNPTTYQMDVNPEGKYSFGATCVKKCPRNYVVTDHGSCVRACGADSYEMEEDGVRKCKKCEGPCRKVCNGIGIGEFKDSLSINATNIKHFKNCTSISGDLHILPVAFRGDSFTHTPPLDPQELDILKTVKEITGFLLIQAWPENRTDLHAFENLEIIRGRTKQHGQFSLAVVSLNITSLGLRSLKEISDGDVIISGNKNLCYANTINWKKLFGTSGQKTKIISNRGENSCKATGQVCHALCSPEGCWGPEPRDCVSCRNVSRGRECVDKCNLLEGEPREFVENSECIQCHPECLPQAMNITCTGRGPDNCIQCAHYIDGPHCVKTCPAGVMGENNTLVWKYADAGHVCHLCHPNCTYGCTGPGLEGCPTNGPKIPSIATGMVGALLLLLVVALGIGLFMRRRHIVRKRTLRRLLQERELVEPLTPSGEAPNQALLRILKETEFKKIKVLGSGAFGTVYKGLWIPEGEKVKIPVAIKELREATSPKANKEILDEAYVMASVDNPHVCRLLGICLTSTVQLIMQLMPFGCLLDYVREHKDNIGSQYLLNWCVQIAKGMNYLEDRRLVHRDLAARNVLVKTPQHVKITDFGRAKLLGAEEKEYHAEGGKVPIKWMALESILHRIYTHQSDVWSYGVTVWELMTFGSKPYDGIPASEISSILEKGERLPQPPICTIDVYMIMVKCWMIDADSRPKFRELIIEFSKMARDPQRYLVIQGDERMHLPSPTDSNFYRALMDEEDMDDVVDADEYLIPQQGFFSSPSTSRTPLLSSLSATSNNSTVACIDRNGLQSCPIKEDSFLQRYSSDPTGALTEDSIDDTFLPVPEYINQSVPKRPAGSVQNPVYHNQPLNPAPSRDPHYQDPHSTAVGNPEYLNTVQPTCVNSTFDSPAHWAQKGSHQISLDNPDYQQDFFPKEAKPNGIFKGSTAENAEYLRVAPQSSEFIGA
T1 sequence (P04626 whole entry): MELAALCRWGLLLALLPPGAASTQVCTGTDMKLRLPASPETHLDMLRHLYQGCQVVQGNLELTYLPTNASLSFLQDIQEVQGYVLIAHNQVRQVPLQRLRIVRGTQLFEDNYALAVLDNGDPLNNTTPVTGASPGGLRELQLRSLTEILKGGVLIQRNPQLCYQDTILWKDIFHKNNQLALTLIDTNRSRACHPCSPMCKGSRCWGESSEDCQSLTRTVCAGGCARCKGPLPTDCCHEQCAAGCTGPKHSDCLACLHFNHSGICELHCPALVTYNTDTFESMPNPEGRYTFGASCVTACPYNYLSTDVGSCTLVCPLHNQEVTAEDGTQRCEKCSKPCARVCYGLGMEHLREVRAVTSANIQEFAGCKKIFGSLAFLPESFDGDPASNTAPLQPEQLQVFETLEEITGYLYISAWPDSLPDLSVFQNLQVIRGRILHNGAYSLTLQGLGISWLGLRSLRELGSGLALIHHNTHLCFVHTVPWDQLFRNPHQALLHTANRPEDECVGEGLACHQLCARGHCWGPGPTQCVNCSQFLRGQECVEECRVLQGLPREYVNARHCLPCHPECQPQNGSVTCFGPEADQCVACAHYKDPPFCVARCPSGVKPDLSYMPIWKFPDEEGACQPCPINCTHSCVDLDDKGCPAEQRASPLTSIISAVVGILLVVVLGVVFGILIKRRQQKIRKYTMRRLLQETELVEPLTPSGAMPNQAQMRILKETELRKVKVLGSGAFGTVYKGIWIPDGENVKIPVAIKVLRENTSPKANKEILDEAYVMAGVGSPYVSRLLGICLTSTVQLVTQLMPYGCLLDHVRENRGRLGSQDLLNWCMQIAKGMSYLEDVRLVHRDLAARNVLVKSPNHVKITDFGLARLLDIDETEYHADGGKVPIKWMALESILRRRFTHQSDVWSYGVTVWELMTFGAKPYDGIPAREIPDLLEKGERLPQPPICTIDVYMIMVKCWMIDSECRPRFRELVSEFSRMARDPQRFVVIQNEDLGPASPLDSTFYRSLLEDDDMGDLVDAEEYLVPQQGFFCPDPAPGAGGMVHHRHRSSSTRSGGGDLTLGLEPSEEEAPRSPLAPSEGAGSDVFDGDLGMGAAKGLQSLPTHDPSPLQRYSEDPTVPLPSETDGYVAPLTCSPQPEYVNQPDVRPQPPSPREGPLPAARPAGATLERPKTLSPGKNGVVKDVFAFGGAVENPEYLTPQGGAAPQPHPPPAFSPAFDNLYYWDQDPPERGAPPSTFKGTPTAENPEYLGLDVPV
T2 sequence (P00533 whole entry, the tested form may be a part): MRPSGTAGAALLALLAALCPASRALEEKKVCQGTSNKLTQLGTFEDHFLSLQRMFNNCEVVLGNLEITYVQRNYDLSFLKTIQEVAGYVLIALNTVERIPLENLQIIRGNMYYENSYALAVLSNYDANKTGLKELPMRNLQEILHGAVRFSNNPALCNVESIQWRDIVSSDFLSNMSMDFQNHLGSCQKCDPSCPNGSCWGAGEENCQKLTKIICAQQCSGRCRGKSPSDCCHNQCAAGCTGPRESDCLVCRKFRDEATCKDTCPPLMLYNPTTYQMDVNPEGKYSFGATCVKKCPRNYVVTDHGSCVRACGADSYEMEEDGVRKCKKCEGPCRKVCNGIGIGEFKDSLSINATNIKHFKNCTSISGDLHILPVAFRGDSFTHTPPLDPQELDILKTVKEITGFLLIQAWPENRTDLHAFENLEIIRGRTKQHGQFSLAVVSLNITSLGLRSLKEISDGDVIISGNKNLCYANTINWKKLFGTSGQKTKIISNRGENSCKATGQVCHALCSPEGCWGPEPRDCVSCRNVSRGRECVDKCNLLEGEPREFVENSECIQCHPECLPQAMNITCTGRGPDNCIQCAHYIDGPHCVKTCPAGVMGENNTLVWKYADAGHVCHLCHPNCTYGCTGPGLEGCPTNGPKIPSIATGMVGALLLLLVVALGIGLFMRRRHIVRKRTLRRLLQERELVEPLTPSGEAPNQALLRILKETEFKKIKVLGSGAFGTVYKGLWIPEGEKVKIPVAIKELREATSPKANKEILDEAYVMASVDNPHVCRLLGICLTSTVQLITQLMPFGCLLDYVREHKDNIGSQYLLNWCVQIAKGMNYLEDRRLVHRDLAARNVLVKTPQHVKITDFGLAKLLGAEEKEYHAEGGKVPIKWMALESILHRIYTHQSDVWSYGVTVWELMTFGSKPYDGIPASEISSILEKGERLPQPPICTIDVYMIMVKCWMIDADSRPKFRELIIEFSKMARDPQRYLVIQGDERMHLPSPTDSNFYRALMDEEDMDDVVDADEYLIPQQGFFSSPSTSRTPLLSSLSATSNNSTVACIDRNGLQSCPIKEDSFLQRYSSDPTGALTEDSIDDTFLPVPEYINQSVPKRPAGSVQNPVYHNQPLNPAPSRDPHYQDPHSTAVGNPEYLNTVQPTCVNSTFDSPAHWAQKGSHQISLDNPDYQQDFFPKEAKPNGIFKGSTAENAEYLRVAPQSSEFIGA
Epidermal growth factor receptor (Homo sapiens, UniProt P00533, L858R/T790M), sequence (P00533 25-1210 T790M/L858R limits assumed): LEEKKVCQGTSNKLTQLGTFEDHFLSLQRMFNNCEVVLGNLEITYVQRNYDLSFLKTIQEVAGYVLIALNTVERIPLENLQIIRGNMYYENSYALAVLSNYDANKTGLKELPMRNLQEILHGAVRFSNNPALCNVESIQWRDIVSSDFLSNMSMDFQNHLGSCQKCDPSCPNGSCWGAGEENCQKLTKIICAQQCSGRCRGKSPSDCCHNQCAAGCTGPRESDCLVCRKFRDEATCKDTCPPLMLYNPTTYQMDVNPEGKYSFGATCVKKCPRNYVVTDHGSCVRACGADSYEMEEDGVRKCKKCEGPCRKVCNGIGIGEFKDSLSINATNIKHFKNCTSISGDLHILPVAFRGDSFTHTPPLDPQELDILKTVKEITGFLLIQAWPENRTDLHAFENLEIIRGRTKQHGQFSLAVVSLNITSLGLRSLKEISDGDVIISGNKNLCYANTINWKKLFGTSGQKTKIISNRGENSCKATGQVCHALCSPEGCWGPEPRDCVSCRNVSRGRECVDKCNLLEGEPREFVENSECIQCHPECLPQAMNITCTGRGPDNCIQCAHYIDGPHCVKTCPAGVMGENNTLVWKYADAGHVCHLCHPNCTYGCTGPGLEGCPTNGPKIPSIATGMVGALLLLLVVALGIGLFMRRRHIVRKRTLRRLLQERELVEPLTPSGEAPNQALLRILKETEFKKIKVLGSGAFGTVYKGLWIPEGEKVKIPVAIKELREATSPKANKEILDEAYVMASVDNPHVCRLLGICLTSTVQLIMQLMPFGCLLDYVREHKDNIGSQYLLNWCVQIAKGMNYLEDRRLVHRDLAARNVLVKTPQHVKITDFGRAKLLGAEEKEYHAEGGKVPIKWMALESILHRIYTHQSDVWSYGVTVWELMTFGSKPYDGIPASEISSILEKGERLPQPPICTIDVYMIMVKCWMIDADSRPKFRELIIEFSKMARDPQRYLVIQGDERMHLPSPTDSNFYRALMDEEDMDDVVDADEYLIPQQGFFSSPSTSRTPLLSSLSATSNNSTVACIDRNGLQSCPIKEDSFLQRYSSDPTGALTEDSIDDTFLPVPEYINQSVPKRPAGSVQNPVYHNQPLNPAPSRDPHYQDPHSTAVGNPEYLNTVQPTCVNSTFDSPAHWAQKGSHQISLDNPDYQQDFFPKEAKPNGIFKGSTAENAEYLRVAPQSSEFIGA

SMILES | EC50 (BaF3 [1]) [nM] | EC50 (BaF3 [2]) [nM] | EC50 (BaF3 [3]) [nM] | inhibition [4] | Ki [5] [nM] | Kinact [6] [min⁻¹] | Ki [7] [nM] | Ratio Ki (Homo sapiens [8]) | Selectivity ratio (Homo sapiens [9]) | Ki [10] [nM] | Selectivity ratio (Homo sapiens [11]) | inhibition [12] | Ratio [13] [M⁻¹ s⁻¹] | Kinact [14] [min⁻¹] | Kinact [15] [min⁻¹]
C=CC(=O)Nc1cc(Nc2nccc(-c3cn(C)c4ccccc34)n2)c(OC)cc1N(C)CCN(C)C [OSIMERTINIB] | 3.2 | 34 | 14 | Active | – | – | – | – | – | – | – | – | – | – | –
C=CC(=O)Nc1cc(Nc2nccc(-n3cc(CN(C)C)c(-c4ccccc4)n3)n2)c(OC)cc1N1CCOCC1 [LAZERTINIB] | 4.8 | > 100 | 7.4 | Active | 271 | 0.648 | 34 | 8 | 0.36 | 437 | 3.2 | Active | 6310 | 0.166 | 0.235
C=CC(=O)Nc1ccc(OC)c(Nc2cc(-c3[nH]c(SC)nc3-c3ccc(F)cc3)ccn2)c1 | 0.51 | – | 21 | Active | – | – | – | – | – | 142 | – | Active | – | – | –
